Results published in paper PMC2943235 (Circulation research, 2010).
Entries after “also recorded” stand apart in the source; their conditions may differ.

Columns and labels:
THP-1 cells [1] = assay: Cholesterol efflux from THP-1 cells, with or without LXR agonist; format: cell-based, human
THP-1 cells [2] = format: cell-based, human; details: (efflux from live cells minus fixed cells)/efflux from live cells x100%; 80 μg/ml; 4 h; compared with apoA-I
VCAM-1 = format: cell-based, mouse; details: 0.75 mg/ml; TNF-α-activated SVEC4/VCAM-1 cells
Procedure, shortened: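 SVEC4/VCAM-1 mouse endothelial cells were washed, then given test peptide, apoA-I or HDL at 0.75 mg/ml final for 18 h. TNF-α was added in serum-free medium (10 ng/ml final) for 5 h, and luciferase activity was measured. Activity was expressed per mg cellular protein, relative to vehicle-treated cells, as means ± SEM.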

Row | Substance | Capacity to support (ABCA1-dependent) cholesterol efflux, in words (THP-1 cells [1]) | Specificity of cholesterol efflux, in words (THP-1 cells [2]) | Inhibition of VCAM-1 expression, in words (VCAM-1)
1 | EWLKELLEKLLEKLKELL- P- EWLKELLEKLLEKLKELL [ELK-1W] | modest capacity for the ABC-dependent efflux | exceptional specificity | –
2 | EKLKAKLEELKAKLEELL- P- EKAKAALEEAKAKAEELA | very low overall capacity to support cholesterol efflux | – | –
3 | EKLKAKLEELKAKLEELL- P- EKLKAKLEELKAKLEELL [ELK-2A2K2E] | exceptional capacity to support cholesterol efflux, even exceeding that of apoA-I; also recorded: very active in ABCA1-dependent cholesterol efflux | exceptional specificity | –
4 | EKLKALLEKLLAKLKELL P- EKLKALLEKLLAKLKELL [ELK-2A] | – | – | most active peptide
